One series deals with Streptococcus pyogenes. Nature of the series: Antimicrobial activity against Streptococcus pyogenes A(IVM P 134) was determined. The format is functional. A digest of the protocol: (§1)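 MIC determined by serial dilution in liquid medium; values expressed as micromoles/milliliter.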
A short description of series [1]: Partition coefficient (logP). In kind it is physicochemical. Particulars: octanol/water. In a few lines:
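Octanol/water partition coefficient: some values measured experimentally by a standard literature procedure, with P = C_oct/C_H2O(1−α) correcting for ionization (α); the remaining values calculated by the method of Leo et al.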

A further series concerns Staphylococcus aureus. The series is described as follows: Antimicrobial activity against Staphylococcus aureus(ATCC 6538) was determined. In kind it is functional. In a few lines:
as §1

The test system of another series is Microsporum canis. Nature of the series: Antimicrobial activity against Microsporum canis(ATCC 11621) was determined. In kind it is functional. In a few lines: as §1

The results in this text go back to ChEMBL document CHEMBL1123841, “3-Carbonylacrylic derivatives as potential antimicrobial agents. Correlations between activity and reactivity toward cysteine” (J Med Chem, 1987).

Converted amounts (≈) assume the structure as drawn.

Regarding `C/C(=C\C(=O)O)C(=O)c1ccccc1`, the minimum inhibitory concentration (MIC) against Streptococcus pyogenes came to 2000 µM (≈ 380 µg/mL); against Staphylococcus aureus it was 18000 µM (≈ 3420 µg/mL). In series [1], this molecule had a log partition coefficient (logP) of 2.44.
The corresponding values for `O=C(O)/C=C/C(=O)c1cccnc1` are 50 µM (≈ 8.86 µg/mL), 1000 µM (≈ 177 µg/mL) and 0.26.
Molecule `C/C(=C\C(=O)O)C(=O)c1ccc(C)cc1` came in with a lipophilicity (logP) in series [1] of 2.94. Further, the MIC against Microsporum canis is 3200 µM (≈ 654 µg/mL); in the series with Staphylococcus aureus, 15000 µM (≈ 3060 µg/mL).
In the case of `C/C(=C/C(=O)O)C(=O)c1ccc(C)cc1`, the figures for the MIC against Streptococcus pyogenes, against Microsporum canis and in the series on Staphylococcus aureus were 2000 µM (≈ 408 µg/mL), 3200 µM (≈ 654 µg/mL) and greater than 15000 µM, respectively. The molecule further showed a lipophilicity (logP) in series [1] of 2.19.
As for `COC(=O)/C=C\C(=O)c1ccccc1`, the MIC was 3 µM (≈ 0.571 µg/mL) in the series on Streptococcus pyogenes, less than 2 µM with Microsporum canis and 40 µM (≈ 7.61 µg/mL) against Staphylococcus aureus. The same molecule yielded a logP in series [1] of 1.49.
As for `COC(=O)/C=C/C(=O)c1ccccc1`, the MIC with Streptococcus pyogenes was found to be 10 µM (≈ 1.9 µg/mL); against Microsporum canis it was 2.6 µM (≈ 0.495 µg/mL); in the series on Staphylococcus aureus, 40 µM (≈ 7.61 µg/mL). Also, in series [1], the logP amounted to 2.24.
The corresponding values for `C/C(=C/C(=O)c1ccc(C)cc1)C(=O)O` are 2000 µM (≈ 408 µg/mL), 3200 µM (≈ 654 µg/mL), 15000 µM (≈ 3060 µg/mL) and 2.19.
`CCCCCCCCCCCC(=O)/C(C)=C(/C)C(=O)O`: the MIC against Streptococcus pyogenes worked out at 10 µM (≈ 2.82 µg/mL). Moreover, the log partition coefficient (logP) in series [1] was determined as 4.4.
`CCCCC(=O)/C(C)=C(/C)C(=O)O` displayed a minimum inhibitory concentration (MIC) against Streptococcus pyogenes of 3800 µM (≈ 700 µg/mL). For the same molecule, the logP in series [1] was determined as 0.9.
As to `C/C(=C/C(=O)O)C(=O)c1ccccc1`, the MIC is 2200 µM (≈ 418 µg/mL) with Streptococcus pyogenes, 16000 µM (≈ 3040 µg/mL) in the series with Microsporum canis and greater than 16000 µM against Staphylococcus aureus. This molecule also showed a lipophilicity (logP) in series [1] of 1.69.
The corresponding values for `O=C(O)/C=C/C(=O)c1ccccc1` are 30 µM (≈ 5.29 µg/mL), 1000 µM (≈ 176 µg/mL), 1260 µM (≈ 222 µg/mL) and 1.94.
On the same counts, the results for `COC(=O)/C=C/C(=O)c1ccc(C)cc1` are 24 µM (≈ 4.9 µg/mL), 50 µM (≈ 10.2 µg/mL), 50 µM (≈ 10.2 µg/mL) and 2.74.
With `O=C(O)/C=C/C(=O)c1ccc(-c2ccccc2)cc1`, the MIC in the series with Streptococcus pyogenes was 6 µM (≈ 1.51 µg/mL); against Staphylococcus aureus it was 80 µM (≈ 20.2 µg/mL). In series [1], this molecule displayed a logP of 3.9.
Turning to `Cc1ccc(C(=O)/C=C/C(=O)O)cc1`, the minimal inhibitory concentration (MIC) against Streptococcus pyogenes stood at 13 µM (≈ 2.47 µg/mL); against Microsporum canis, 1000 µM (≈ 190 µg/mL); in the series with Staphylococcus aureus, 1000 µM (≈ 190 µg/mL). The same molecule showed a log partition coefficient (logP) in series [1] of 2.44.
On to `C/C(=C\C(=O)c1ccc(C)cc1)C(=O)O`, for which the MIC against Streptococcus pyogenes came out at 2000 µM (≈ 408 µg/mL); against Microsporum canis, 1200 µM (≈ 245 µg/mL); against Staphylococcus aureus it was 16000 µM (≈ 3270 µg/mL). In series [1], this molecule came in with a logP of 2.94.
The corresponding values for `COC(=O)/C=C/C(=O)c1cccnc1` are 42 µM (≈ 8.03 µg/mL), 5 µM (≈ 0.956 µg/mL), 160 µM (≈ 30.6 µg/mL) and 0.56.
Regarding `CCCCCCCC(=O)/C(C)=C(/C)C(=O)O`, in the series on Streptococcus pyogenes, inhibition of growth (MIC) required 320 µM (≈ 72.4 µg/mL). The molecule further displayed a logP in series [1] of 2.4.
